The IC50 is the concentration that inhibits the measured activity by half.

Data on 14 compounds can be found in ChEMBL document CHEMBL1146887 (J Med Chem, 2006).

Molecules are shown by their SMILES. The source made the active and inactive calls. No cut-off for these calls is given here. Where a SMILES comes first, the peptide text is derived from it. [ ]: non-standard residue; d: D form. The star is where a group is joined. Tyr(Nα,Nα-allyl2) = C=CCN(CC=C)[C@@H](Cc1ccc(O)cc1)C(=O)*; Aib = CC(C)(N)C(=O)O

In experiment [1] the target is T1, Delta-type opioid receptor (Homo sapiens, UniProt P41143). The experiment is described as follows: Agonist activity at delta opioid receptor at 31.6 uM. The experiment is classed as functional.
T1 sequence (P41143 whole entry): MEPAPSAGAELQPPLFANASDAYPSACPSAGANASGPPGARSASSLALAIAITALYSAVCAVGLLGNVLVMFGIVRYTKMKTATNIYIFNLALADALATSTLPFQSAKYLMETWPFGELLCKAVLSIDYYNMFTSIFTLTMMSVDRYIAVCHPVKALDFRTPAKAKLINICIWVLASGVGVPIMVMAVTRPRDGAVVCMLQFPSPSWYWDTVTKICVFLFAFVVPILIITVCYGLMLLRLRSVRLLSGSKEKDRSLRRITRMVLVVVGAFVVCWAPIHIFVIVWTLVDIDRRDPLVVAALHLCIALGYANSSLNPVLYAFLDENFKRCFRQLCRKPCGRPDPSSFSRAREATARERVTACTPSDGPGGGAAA
For experiment [2], the target named is Opioid receptors; mu & delta (Homo sapiens) (UniProt P41143+P35372). As to the kind of experiment: Selectivity for human cloned delta opioid receptor over mu opioid receptor. The experiment is classed as protein assay. Summed up:
(§1)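 Ratios of Ke values from [³⁵S]GTPγS antagonism assays at cloned human µ, δ and κ receptors in CHO membranes, each run with 10 µM GDP final against DAMGO, DPDPE or U69593 agonist curves.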

For experiment [3], the target named is Kappa-type opioid receptor (Homo sapiens) (UniProt P41145). The experiment is described as follows: Antagonist activity at human cloned kappa opioid receptor expressed in CHO cells assessed as inhibition of U69593-stimulated [35S]GTPgammaS binding in presence of 10 uM GDP. The experiment is classed as functional, cell-based. A digest of the protocol:
(§2)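 Membranes of CHO cells expressing cloned human receptor (0.4-0.6 pmol/mg), 20-40 µg protein, with 0.5 nM [³⁵S]GTPγS, 10 µM GDP final, 1% DMSO, in 20 mM Hepes pH 7.4, 100 mM NaCl, 10 mM MgCl₂; 1 h room temperature. Agonist curves (seven concentrations, 0.32-32 000 nM) ± one test concentration (µ 3-300, δ 1-50, κ 50-300 nM). Filtration over GF/B, scintillation counting; Ke as mean ± SE, ≥3 experiments.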
On the technique in general: Binding of GTPγS marks nucleotide exchange on a G protein.

In experiment [4] the target is T1, Delta-type opioid receptor. As to the kind of experiment: Antagonist activity at human cloned delta opioid receptor expressed in CHO cells assessed as inhibition of DPDPE-stimulated [35S]GTP-gamma-S binding in presence of 10 uM GDP. The experiment is classed as functional, cell-based. Summed up: as §2
In experiment [5] the target is T1, Delta-type opioid receptor. The experiment is described as follows: Inverse agonist activity at human cloned delta opioid receptor expressed in CHO cells assessed as […] [35S]GTP-gamma-S binding in presence of 1 uM GDP relative to control. It is filed as functional, cell-based. Details: scale not given: the % may be the effect or the level left.

For experiment [6], the target named is T1, Delta-type opioid receptor. As to the kind of experiment: Inverse agonist activity at human cloned delta opioid receptor expressed in CHO cells assessed as […] [35S]GTP-gamma-S binding in presence of 1 uM GDP. The experiment is classed as functional, cell-based.
The target of experiment [7] is Opioid receptors; delta & kappa (Homo sapiens) (UniProt P41145+P41143). As to the kind of experiment: Selectivity for human cloned delta opioid receptor over kappa opioid receptor. The experiment is classed as protein assay. A digest of the protocol:
as §1

The target in experiment [8] is Mu-type opioid receptor (Homo sapiens) (UniProt P35372). As to the kind of experiment: Intrinsic activity at mu opioid receptor in presence of 1 uM GDP. It is filed as functional.
Sequence of Mu-type opioid receptor (Homo sapiens) (P35372 whole entry): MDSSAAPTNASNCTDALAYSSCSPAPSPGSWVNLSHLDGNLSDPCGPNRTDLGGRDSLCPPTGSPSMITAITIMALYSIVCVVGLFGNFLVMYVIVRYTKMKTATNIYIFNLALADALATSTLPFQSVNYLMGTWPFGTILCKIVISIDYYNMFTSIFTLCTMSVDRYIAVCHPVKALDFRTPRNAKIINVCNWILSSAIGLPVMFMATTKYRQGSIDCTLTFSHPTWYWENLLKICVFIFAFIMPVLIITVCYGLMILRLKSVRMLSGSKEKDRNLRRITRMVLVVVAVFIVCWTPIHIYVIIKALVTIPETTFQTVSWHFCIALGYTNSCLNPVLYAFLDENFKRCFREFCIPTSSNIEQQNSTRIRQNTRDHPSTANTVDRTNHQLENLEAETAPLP
Experiment [9] has the same target. As to the kind of experiment: Antagonist activity at human cloned mu opioid receptor expressed in CHO cells assessed as inhibition of DAMGO-stimulated [35S]GTP-gamma-S binding in presence of 10 uM GDP. The experiment is classed as functional, cell-based. Summed up: as §2
The target of experiment [10] is Kappa-type opioid receptor (Homo sapiens) (UniProt P41145). The experiment is described as follows: Intrinsic activity at kappa opioid receptor in presence of 1 uM GDP. The experiment is classed as functional.
Sequence of Kappa-type opioid receptor (Homo sapiens) (P41145 whole entry): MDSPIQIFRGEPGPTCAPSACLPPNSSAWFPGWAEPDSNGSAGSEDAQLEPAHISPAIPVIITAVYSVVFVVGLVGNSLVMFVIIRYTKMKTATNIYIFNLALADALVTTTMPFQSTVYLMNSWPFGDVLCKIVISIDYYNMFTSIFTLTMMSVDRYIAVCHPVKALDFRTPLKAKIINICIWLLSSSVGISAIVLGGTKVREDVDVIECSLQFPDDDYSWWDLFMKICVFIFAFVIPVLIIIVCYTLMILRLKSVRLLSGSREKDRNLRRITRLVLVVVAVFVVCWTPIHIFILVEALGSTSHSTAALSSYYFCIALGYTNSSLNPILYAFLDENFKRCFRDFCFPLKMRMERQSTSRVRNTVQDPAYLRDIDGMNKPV

Sequence of Opioid receptors; delta & kappa (Homo sapiens) (P41143 whole entry, looked up): as the sequence (P41143 whole entry) above
Sequence of Opioid receptors; delta & kappa (Homo sapiens) (P41145 whole entry, looked up): as the sequence (P41145 whole entry) above
Sequence of Opioid receptors; mu & delta (Homo sapiens) (P35372 whole entry, looked up): as the sequence (P35372 whole entry) above
Sequence of Opioid receptors; mu & delta (Homo sapiens) (P41143 whole entry, looked up): as the sequence (P41143 whole entry) above

In the case of `CC1CN(CCCc2ccccc2)[C@@H]2C[C@@H](NC(=O)C3(c4ccccc4)CCCC3)C[C@@]1(c1cccc(O)c1)C2` (single isomer, unassigned; (+)), the result in [1], in experiment [8] and in [10] was inactive. Further, the Ratio Ke was found to be 58 in experiment [2] and 119 in experiment [7]. Moreover, the Ke in [3] amounted to 17.9 nM; in experiment [4], 0.15 nM; in [9], 8.7 nM. In addition, in [5], the Activity was determined as 70%. For the same compound, the IC50 in [6] was 1.8 nM.
With `Oc1ccc2c3c1O[C@H]1c4[nH]c5ccccc5c4C[C@@]4(O)[C@@H](C2)N(CC2CC2)CC[C@]314`, the outcome in experiment [1], in experiment [8] and in experiment [10] was inactive. Moreover, the values for the Ratio Ke in [2] and in experiment [7] were 157 and 77, respectively.
For the compound `C=CCN(CC=C)[C@@H](Cc1ccc(O)cc1)C(=O)NC(C)(C)C(=O)NC(C)(C)C(=O)N[C@@H](Cc1ccccc1)C(=O)N[C@@H](CC(C)C)C(=O)O` ({Tyr(Nα,Nα-allyl2)}-[Aib][Aib]FL-OH), the outcome in experiment [1], in experiment [8] and in experiment [10] was inactive. Further, the Ratio Ke in experiment [2] was found to be 5.3; in experiment [7], 43. Also, the Activity in [5] turned out to be 75%. For the same compound, the IC50 in experiment [6] came out at 83 nM.
Take `C[C@H]1CN(C/C=C/c2ccccc2)[C@@H]2C[C@@H](NC(=O)C(C)(C)c3ccccc3)C[C@@]1(c1cccc(O)c1)C2`: the outcome in experiment [1], in experiment [8] and in [10] was inactive. Also, the Ratio Ke in experiment [2] is 2.4; in experiment [7] it was 20. Also, the values for the Ke in [3], in [4] and in [9] were 15.8 nM, 0.81 nM and 1.9 nM, respectively. Moreover, in experiment [5], the Activity turned out to be 78%. For the same compound, the IC50 in [6] was 0.72 nM.
In the case of `CCC(CC)(C(=O)N[C@@H]1C[C@@H]2C[C@](c3cccc(O)c3)(C1)[C@@H](C)CN2CCCc1ccccc1)c1ccccc1`, the result in experiment [1], in [8] and in experiment [10] was inactive. For the same compound, the Ratio Ke in [2] came to 59; in experiment [7], 74. Besides, the Ke worked out at 14.6 nM in experiment [3], 0.2 nM in [4] and 11.7 nM in [9]. For the same compound, the Activity in [5] was found to be 61%. In addition, the IC50 in [6] stood at 1.8 nM.
Take `C[C@H]1CN(CCCc2ccccc2)[C@@H]2C[C@@H](NC(=O)C(C)(C)c3ccccc3)C[C@@]1(c1cccc(O)c1)C2`: the result in [1], in experiment [8] and in experiment [10] was inactive. For the same compound, the Ratio Ke is 103 in experiment [2] and 132 in experiment [7]. The Ke in experiment [3] is 13.2 nM; in experiment [4], 0.1 nM; in experiment [9], 10.3 nM. Moreover, the Activity in experiment [5] worked out at 64%. Also, the IC50 in experiment [6] was 0.4 nM.
For the compound `C[C@H]1CN(CCCc2ccccc2)[C@@H]2C[C@@H](NC(=O)C3(c4ccccc4)CCCCC3)C[C@@]1(c1cccc(O)c1)C2`, the result in experiment [1], in experiment [8] and in experiment [10] was inactive. The Ratio Ke in experiment [2] is 67; in [7], 30. For the same compound, the Ke in [3] was found to be 10.2 nM; in experiment [4], 0.34 nM; in experiment [9] it was 22.8 nM. Also, the Activity in experiment [5] stood at 65%. For the same compound, the concentration for half-maximal inhibition (IC50) in [6] amounted to 0.68 nM.
On to `C[C@@H](C(=O)N[C@@H]1C[C@@H]2C[C@](c3cccc(O)c3)(C1)[C@@H](C)CN2CCCc1ccccc1)c1ccccc1`, for which the result in experiment [1], in experiment [8] and in experiment [10] was inactive. The Ratio Ke in [2] came to 69; in [7] it was 58. The Ke in experiment [3] is 8.1 nM; in [4], 0.14 nM; in experiment [9], 9.6 nM. In addition, in experiment [5], the Activity amounted to 78%. Moreover, in experiment [6], the half-inhibitory concentration (IC50) amounted to 0.15 nM.
In the case of `Cc1ccccc1/C=C/CN1C[C@H](C)[C@@]2(c3cccc(O)c3)C[C@H](NC(=O)C(C)(C)c3ccccc3)C[C@@H]1C2`, the result in experiment [1], in experiment [8] and in experiment [10] was inactive. Also, the Ratio Ke was 2.2 in experiment [2] and 14 in experiment [7]. Also, the Ke in experiment [3] is 6.7 nM; in [4] it was 0.47 nM; in experiment [9], 1.02 nM. Besides, in experiment [5], the Activity stood at 70%. For the same compound, the IC50 in experiment [6] turned out to be 0.12 nM.
Consider `C[C@H]1CN(CCCc2ccccc2)[C@@H]2C[C@@H](NC(=O)C3(c4ccccc4)CCCCCC3)C[C@@]1(c1cccc(O)c1)C2`, for which the result in experiment [1], in [8] and in [10] was inactive. Further, the results for the Ratio Ke in experiment [2] and in [7] were 93 and 67, respectively. The Ke in [3] is 17.5 nM; in experiment [4], 0.26 nM; in [9], 24.4 nM. In addition, in experiment [5], the Activity worked out at 70%. Also, the half-inhibitory concentration (IC50) in experiment [6] turned out to be 0.39 nM.
As to `C[C@H]1CN(CCCc2ccccc2)[C@@H]2C[C@@H](NC(=O)C3(c4ccccc4)CCC3)C[C@@]1(c1cccc(O)c1)C2`, the outcome in [1], in experiment [8] and in experiment [10] was inactive. Besides, the Ratio Ke in experiment [2] turned out to be 62; in experiment [7] it was 94. In addition, the Ke in [3] stood at 16 nM; in experiment [4], 0.17 nM; in experiment [9], 10.6 nM. In addition, the Activity in experiment [5] amounted to 65%. Moreover, the IC50 in experiment [6] came to 0.42 nM.
With `C[C@H]1CN(CCCc2ccccc2)[C@@H]2C[C@@H](NC(=O)C3(c4ccsc4)CCCC3)C[C@@]1(c1cccc(O)c1)C2`, the result in experiment [1], in experiment [8] and in experiment [10] was inactive. For the same compound, the Ratio Ke in experiment [2] stood at 8.8; in experiment [7] it was 33. Also, the figures for the Ke in experiment [3], in experiment [4] and in experiment [9] were 7.77 nM, 0.24 nM and 2.07 nM, respectively. In addition, in experiment [5], the Activity is 86%. In experiment [6], the IC50 was found to be 0.45 nM.
On to `COc1ccc(C2(C(=O)N[C@@H]3C[C@@H]4C[C@](c5cccc(O)c5)(C3)[C@@H](C)CN4CCCc3ccccc3)CCCC2)cc1`, for which the outcome in experiment [1], in [8] and in [10] was inactive. Besides, the Ratio Ke in experiment [2] came out at 18; in [7], 3.6. For the same compound, the Ke in [3] was 2.43 nM; in experiment [4], 0.67 nM; in [9] it was 12 nM. Also, the Activity in experiment [5] stood at 72%. Also, the concentration for half-maximal inhibition (IC50) in experiment [6] amounted to 0.48 nM.
For `C[C@H]1CN(CCCc2ccccc2)[C@@H]2C[C@@H](NC(=O)C3(c4cccs4)CCCC3)C[C@@]1(c1cccc(O)c1)C2`, the result in experiment [1], in experiment [8] and in [10] was inactive. For the same compound, the Ratio Ke in experiment [2] came to 7.1; in [7] it was 77. Further, the Ke in experiment [3] was 24 nM; in experiment [4] it was 0.31 nM; in experiment [9] it was 2.19 nM. In addition, the Activity in experiment [5] came out at 54%. In experiment [6], the IC50 was 0.8 nM.
